Columns and labels:
TGF-β1 = assay: Hepatic TGF-β1 mRNA by RT-PCR in CCl4-treated mice; type: in vivo, mouse; conditions: compared to control
Procedure, shortened: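 Male CD1 mice, 10 weeks old, given CCl4 at 0.2 mL/kg (1:5 in olive oil) i.p. twice weekly; controls received olive oil only. Hepatic TGF-β1 mRNA was measured by RT-PCR and expressed as relative mRNA level by the ΔΔCT method. Values are mean ± SEM, n = 3–6, compared by one-way ANOVA with Tukey's post hoc test.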

[1] = Serum ALT and AST in CCl4-treated mice; type: in vivo, mouse; conditions: CCl4 0.2 mL/kg i.p. twice per week, 6 weeks (mild), mean ± SEM
integrin αvβ3 [2] = molecular target: T1, integrin αvβ3 (Mus musculus, UniProt O54890+P43406); type: binding; conditions: frozen fibrotic liver sections, severe CCl4 and BDL models, immunofluorescence
T1 sequence (P43406 31-885 limits assumed): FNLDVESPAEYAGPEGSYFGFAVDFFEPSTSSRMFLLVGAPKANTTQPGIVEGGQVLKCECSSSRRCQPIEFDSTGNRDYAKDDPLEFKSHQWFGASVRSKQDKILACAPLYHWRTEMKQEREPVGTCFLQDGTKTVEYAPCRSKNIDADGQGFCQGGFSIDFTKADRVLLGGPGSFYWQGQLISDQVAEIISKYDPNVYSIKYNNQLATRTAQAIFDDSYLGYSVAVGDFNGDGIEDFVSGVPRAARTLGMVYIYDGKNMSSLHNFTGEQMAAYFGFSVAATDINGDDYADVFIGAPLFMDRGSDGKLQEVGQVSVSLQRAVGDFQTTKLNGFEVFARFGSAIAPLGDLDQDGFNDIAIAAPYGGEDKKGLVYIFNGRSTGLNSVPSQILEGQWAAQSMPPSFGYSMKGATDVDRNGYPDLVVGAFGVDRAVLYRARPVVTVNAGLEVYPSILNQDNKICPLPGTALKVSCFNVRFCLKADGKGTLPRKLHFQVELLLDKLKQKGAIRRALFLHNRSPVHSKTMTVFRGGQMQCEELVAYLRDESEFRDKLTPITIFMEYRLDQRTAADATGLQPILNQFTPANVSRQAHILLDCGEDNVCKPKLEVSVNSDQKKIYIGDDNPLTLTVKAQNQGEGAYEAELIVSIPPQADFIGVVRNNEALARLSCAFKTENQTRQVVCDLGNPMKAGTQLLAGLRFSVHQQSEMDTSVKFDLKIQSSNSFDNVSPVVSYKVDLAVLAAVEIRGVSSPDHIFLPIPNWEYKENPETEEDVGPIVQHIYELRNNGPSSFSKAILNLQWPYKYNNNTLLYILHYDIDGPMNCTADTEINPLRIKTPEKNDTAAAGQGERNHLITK
T1 sequence (P43406 887-1044 partner limits assumed): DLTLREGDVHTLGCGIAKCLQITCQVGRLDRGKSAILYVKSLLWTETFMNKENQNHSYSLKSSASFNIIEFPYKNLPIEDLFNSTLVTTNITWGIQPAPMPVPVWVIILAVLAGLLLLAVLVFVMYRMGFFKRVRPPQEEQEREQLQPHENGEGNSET
T1 sequence (O54890 26-787): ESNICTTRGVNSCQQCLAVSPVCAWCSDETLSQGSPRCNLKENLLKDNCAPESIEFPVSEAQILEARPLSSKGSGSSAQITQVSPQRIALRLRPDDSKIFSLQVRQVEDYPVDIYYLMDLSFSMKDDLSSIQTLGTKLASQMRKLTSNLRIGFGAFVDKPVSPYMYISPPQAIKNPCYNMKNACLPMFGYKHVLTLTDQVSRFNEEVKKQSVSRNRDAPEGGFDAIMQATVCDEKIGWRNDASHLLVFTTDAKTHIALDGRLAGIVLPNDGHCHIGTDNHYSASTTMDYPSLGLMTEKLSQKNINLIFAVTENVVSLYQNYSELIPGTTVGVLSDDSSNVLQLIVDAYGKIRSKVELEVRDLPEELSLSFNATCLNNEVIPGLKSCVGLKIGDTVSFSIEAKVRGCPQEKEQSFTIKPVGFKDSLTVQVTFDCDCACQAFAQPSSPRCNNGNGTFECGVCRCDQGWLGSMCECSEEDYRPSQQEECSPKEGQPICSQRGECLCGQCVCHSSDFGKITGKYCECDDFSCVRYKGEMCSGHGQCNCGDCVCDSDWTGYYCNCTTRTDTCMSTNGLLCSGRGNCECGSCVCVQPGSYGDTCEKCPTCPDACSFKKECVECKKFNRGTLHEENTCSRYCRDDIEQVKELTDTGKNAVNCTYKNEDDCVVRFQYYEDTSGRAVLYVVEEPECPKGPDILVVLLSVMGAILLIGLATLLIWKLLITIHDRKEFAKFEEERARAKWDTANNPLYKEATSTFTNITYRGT
Procedure, shortened: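 Liver fibrosis was induced in 10-week-old male CD1 mice with CCl4, 0.2 mL/kg as 1:5 CCl4:olive oil, i.p. twice weekly for up to 12 weeks. Other mice had the common bile duct transected via midline laparotomy and were killed after 3 weeks. Frozen liver sections were co-stained with a FITC-labelled dimeric RGD peptide probe and α-SMA and CD68 antibodies to assess co-localization.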

integrin αvβ3 [3] = molecular target: integrin αvβ3 (Homo sapiens, UniProt P05106+P06756); type: binding; conditions: advanced fibrosis human liver frozen sections, immunofluorescence
Procedure, shortened: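 Snap-frozen liver sections came from patients with staged fibrosis (F1–F3, n=3 each) and from normal livers. Advanced-fibrosis sections were stained with a FITC-labelled PEG4-linked dimeric cyclic RGD peptide probe (green), plus CD68 or α-SMA (red). Co-localization was read by fluorescence microscopy at original magnification 100X.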

Chain of integrin αvβ3 (Homo sapiens, UniProt P05106+P06756) (P06756 31-889 limits assumed): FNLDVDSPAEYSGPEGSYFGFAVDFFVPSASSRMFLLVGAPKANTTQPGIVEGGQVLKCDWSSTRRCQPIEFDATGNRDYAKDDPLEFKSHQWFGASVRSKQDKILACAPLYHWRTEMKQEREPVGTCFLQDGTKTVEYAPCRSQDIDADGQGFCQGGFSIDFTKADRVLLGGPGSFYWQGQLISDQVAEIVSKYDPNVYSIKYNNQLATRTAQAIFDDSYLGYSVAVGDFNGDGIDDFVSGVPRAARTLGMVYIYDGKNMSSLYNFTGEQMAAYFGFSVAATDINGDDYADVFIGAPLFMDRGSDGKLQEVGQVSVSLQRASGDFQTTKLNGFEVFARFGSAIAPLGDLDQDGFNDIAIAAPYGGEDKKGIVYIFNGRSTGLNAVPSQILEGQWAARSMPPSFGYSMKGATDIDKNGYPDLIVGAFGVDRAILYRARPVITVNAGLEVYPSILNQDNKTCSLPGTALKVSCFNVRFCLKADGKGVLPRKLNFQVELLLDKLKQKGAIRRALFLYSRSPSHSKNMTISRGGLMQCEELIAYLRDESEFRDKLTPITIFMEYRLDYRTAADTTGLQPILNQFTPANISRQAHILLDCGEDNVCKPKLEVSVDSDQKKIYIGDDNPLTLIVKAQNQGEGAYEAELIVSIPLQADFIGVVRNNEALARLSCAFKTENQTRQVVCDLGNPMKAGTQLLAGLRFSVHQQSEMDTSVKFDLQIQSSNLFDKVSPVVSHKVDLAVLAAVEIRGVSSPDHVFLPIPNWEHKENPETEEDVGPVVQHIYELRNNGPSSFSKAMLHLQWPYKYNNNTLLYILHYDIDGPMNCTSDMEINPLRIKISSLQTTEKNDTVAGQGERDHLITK
Chain of integrin αvβ3 (Homo sapiens, UniProt P05106+P06756) (P06756 891-1048 partner limits assumed): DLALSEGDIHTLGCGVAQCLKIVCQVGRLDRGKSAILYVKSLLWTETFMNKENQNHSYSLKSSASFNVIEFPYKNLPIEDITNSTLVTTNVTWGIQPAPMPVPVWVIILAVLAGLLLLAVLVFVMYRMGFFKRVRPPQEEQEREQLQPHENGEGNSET
Chain of integrin αvβ3 (Homo sapiens, UniProt P05106+P06756) (P05106 27-788): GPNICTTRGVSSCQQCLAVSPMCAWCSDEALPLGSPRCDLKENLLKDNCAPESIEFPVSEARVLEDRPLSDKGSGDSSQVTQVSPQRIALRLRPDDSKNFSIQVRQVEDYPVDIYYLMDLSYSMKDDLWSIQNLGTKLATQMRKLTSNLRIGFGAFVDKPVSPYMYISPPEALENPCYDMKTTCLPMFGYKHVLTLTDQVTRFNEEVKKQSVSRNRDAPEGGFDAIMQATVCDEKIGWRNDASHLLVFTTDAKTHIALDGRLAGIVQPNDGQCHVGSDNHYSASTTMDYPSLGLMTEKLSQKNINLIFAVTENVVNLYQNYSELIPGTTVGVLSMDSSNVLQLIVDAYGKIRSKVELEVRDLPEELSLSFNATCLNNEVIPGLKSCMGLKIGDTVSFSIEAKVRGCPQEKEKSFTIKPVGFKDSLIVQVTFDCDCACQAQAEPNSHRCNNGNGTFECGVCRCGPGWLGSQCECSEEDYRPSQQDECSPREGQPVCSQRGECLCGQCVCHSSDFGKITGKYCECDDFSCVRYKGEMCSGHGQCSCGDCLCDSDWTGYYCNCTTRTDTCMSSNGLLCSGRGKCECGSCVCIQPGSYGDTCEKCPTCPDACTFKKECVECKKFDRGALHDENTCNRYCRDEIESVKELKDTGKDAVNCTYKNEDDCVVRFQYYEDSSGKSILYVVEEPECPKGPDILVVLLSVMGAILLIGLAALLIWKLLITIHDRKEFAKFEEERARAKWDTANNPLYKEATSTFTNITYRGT

Compound	hepatic TGF-β1 mRNA level increase (TGF-β1; 6 weeks of CCl4 treatment)	hepatic TGF-β1 mRNA level increase (TGF-β1; 12 weeks of CCl4 treatment)	serum ALT ([1]; sham 20.66±1.383)	serum AST ([1]; sham 76.24±6.128)	co-localization with CD68 (integrin αvβ3 [2])	co-localization with α-SMA (integrin αvβ3 [2])	co-localization with CD68 (integrin αvβ3 [3])	co-localization with α-SMA (integrin αvβ3 [3])
ClC(Cl)(Cl)Cl [CCl4, carbon-tetrachloride]	2 fold	8 fold	96.22±18.5	125.7±9.82	–	–	–	–
FITC-E(PEG4-RGDfK)2 [FITC-RGD2]	–	–	–	–	little co-localization	high co-localization	low co-localization	high co-localization
